TRPN1 ag: zebrafish TRPN1 channel agonists, primary screen, cell-based, HEK293, calcium fluorescence | transient receptor potential cation channel N1 (TRPN1/NompC), Danio rerio | HEK293 zebrafish TRPN1-YFP, Fluo-8 calcium fluorescence; 100% = response to 87 µM carbachol | activation, % at 3 µM | 220,000 tested, 0.18% active | AID 1424, 2008;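 active means activation above its plate's cutoff, the mean activation of test wells on that plate plus 3 SD, cut at about 19% in these data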;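 further: 0% = DMSO alone and 100% = 87 µM carbachol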
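Assay system: Zebrafish TRPN1-YFP in HEK293 cells | Incubation: Dye loading 1 h at 37 °C, then 30 min room temperature | Measured by: Kinetic Fluo-8 fluorescence, ex 470-495, em 515-575 nm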
OXTR agonist: human OXTR agonists, primary screen, fluorescence, CHO-OTR cells, Fluo-8 calcium; Oxytocin receptor (Homo sapiens), P30559; Fluo-8 calcium fluorescence; normalized: DMSO 0%, oxytocin 100%; activation, % at 3 µM; 320,000 tested, 0.32% active; AID 2435, 2010;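 active means activation above the mean of all tested compounds plus 3 SD, cutoff set per screening run, cut at about 20% in these data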;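 further: peak over basal fluorescence ratio from a 100 s FLIPR kinetic read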
TRPML3 agonist: human TRPML3 channel agonists, primary screen, cell-based, HEK293 TRPML3-YFP, Fluo-8 calcium fluorescence, 3 µM; Mucolipin-3 (Homo sapiens), Q8TDD5; 100% = the carbachol control signal; activation, % at 3 µM; 220,000 tested, 0.29% active;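 active means activation above its plate's cutoff, the mean activation of the plate's test wells plus 3 SD, cut at about 12% in these data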;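 further: 0% = DMSO only wells and 100% = carbachol wells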
Target sequence (Q8TDD5 whole entry, looked up): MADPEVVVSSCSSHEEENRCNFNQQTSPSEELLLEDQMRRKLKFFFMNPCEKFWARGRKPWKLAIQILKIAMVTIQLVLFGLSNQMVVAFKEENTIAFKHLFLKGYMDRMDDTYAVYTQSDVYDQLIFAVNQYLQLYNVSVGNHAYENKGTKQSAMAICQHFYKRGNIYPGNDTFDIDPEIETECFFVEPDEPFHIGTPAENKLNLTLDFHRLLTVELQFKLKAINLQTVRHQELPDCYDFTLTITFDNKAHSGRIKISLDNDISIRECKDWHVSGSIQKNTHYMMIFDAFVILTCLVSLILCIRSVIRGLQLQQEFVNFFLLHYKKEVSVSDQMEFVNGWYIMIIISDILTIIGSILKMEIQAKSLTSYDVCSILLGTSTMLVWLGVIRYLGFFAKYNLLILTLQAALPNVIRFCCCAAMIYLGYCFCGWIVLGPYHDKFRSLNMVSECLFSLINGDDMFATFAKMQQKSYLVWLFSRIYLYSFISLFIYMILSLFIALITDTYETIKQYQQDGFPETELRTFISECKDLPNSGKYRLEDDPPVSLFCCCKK
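Test system: TRPML3-YFP stable HEK293 cells. Doses: single point at 3 µM. Incubation: dye loading 1 h 37 °C then 30 min ambient, 125 s read. Signal: Fluo-8 calcium dye fluorescence, ex 470-495, em 515-575 nm. Measure: percent activation from peak-to-basal fluorescence ratio, scaled between DMSO and carbachol.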
OXTR potentiator: human OXTR potentiators, primary screen, fluorescence, CHO-OTR cells, Fluo-8 calcium; Oxytocin receptor (Homo sapiens), P30559; Fluo-8 calcium fluorescence, potentiator mode; 0% = oxytocin EC15, 100% = EC100; activation, % at 3 µM; 320,000 tested, 0.061% active; AID 2445, 2010;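 active means activation above that plate's cutoff, the mean activation of tested compounds plus 3 SD, cut at about 6.6% in these data, passing the limit was not always enough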;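 further: 100% uses oxytocin at 75 nM as the full agonist control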
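Assay system: CHO cell line stably expressing human OTR. Reagent: EC15 oxytocin agonist. Dosing: single dose, 3.0 µM nominal final compound concentration. Timing: compound 6 min at room temperature before oxytocin, 100 s read. Signal: kinetic Fluo-8 calcium fluorescence. Controls: oxytocin EC15 low and EC100 high.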
V1aR counter: agonists of human V1a receptor, primary screen, counter-screen for OXTR agonist project, fluorescence, CHO-V1R cells. Vasopressin V1a receptor (Homo sapiens), P37288. Fluo-8 calcium fluorescence, agonist mode; 0% DMSO, 100% 3 nM vasopressin. activation, % at 3 µM. 320,000 tested, 0.25% active. AID 2797, 2010;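 active means activation above the mean activation of all tested compounds plus 3 SD, per screening run, cut at about 20% in these data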;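 further: signal is peak over basal fluorescence ratio across a 100 second FLIPR read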
OXTR ag confirm: human OXTR agonists, confirmation, fluorescence, CHO-OTR cells, triplicate; shares compounds with OXTR agonist; Fluo-8 calcium fluorescence, agonist; activation, % at 3 µM; 390 tested, 20% active;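 active means mean activation above about 20% derived from the earlier single-dose screen, limit read from the data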;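 further: peak over minimum fluorescence ratio per well during a 100 second FLIPR read; 0% = DMSO alone and 100% = oxytocin high control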
V1aR counter 3x: V1a receptor agonists, calcium signal, counter-screen for OXTR agonist project, triplicate, fluorescence, CHO-V1R cells; shares compounds with OXTR agonist; Fluo-8 calcium fluorescence; activation, % at 3 µM; 390 tested, 10% active;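 active means mean activation over triplicate exceeds the hit threshold set in the earlier primary screen, cut at about 20% in these data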;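 further: peak over basal fluorescence ratio within a 100 second read; 0% = DMSO alone and 100% = 3 nM vasopressin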
* = called active by the depositor; / = no result given. This is a sample that favours compounds with a hit; in the whole collection about 0.55% have one here.

SMILES | TRPN1 ag | OXTR agonist | TRPML3 agonist | OXTR potentiator | V1aR counter | OXTR ag confirm | V1aR counter 3x
Cc1ccc(C#CC[N+](C)(C)CC#Cc2ccccc2)cc1 | 0 | 0 | 1 | -5 | 1 | / | /
COc1ccc(C(CCN2CCCCC2)c2c(OC)cc(OC)c3c(-c4ccccc4)cc(=O)oc23)cc1 (configuration not stated) | / | 21* | / | -16 | 16 | 9 | 7
COc1ccc(S(=O)(=O)N(n2c(C)nnc2-n2nc(C)cc2C)S(=O)(=O)c2ccc(OC)cc2)cc1 | 2 | 21* | 0 | -15 | 0 | 1 | 1
CCOC(=O)Cn1nc(-c2ccccc2)c2cnc3ccc(CC)cc3c21 | 1 | 0 | 1 | -9 | 0 | / | /
Nc1nc(N)c2cc(Sc3ccc4ccccc4c3)ccc2n1 | 2 | 27* | 3 | -11 | 13 | 1 | 1
CN(c1ccc(C(=O)N2CCCCC2)cc1)S(=O)(=O)c1ccccc1 | 2 | 21* | 2 | -25 | 11 | 6 | 7
O=C(COc1ccc(-c2nnco2)cc1)NCc1ccccc1Cl | -1 | 1 | -1 | -1 | 0 | / | /
CCOC(=O)C1=NN(C(=O)c2ccc(OC)cc2)C(O)(c2ccc(Cl)cc2)C1 (configuration not stated) | 0 | 10 | -1 | -10 | 6 | / | /
CC1(c2ccc([N+](=O)[O-])cc2)NC(=O)N(CC(=O)Nc2cccnc2Cl)C1=O (configuration not stated) | / | 21* | / | -15 | 18 | 8 | 9
CC(C)(C)N(Cc1ccccc1)C(=O)COc1cccnc1[N+](=O)[O-] | / | 0 | / | -6 | 1 | / | /
CSCCC(NC(=O)c1ccco1)C(=O)NNC(=O)c1n[nH]c(=O)c2ccccc12 (configuration not stated) | / | 1 | / | -1 | 2 | / | /
CCc1ccc(Nc2cc(=O)n(C3CCCCC3)c(=O)[nH]2)cc1 | 8 | 25* | 7 | -16 | 17 | 33* | 30*
CCOc1ccccc1C(=O)OCC(=O)Nc1cc(S(=O)(=O)N2CCOCC2)ccc1C | / | 2 | / | 0 | 2 | / | /
CCCCCCOc1ccc(OCC(O)CN2C(=O)NC(C)(C)C2=O)cc1 (configuration not stated) | 1 | 24* | 0 | -11 | 14 | 5 | 2
CCCc1nnc(NC(=O)Cn2c(=O)sc3ccccc32)s1 | 2 | 21* | 1 | -9 | 11 | 8 | 5
COc1ccc(-n2c(O)c(/C=N/NS(=O)(=O)c3ccc(C)cc3)c3ccccc3c2=O)cc1OC | -1 | 32* | 1 | -16 | 9 | 15 | 13
Cc1ccc(NC(=O)CSc2nc3ccccc3nc2N2CCCC2)cc1 | / | -1 | / | -1 | 0 | / | /
CC1=NNC(=O)/C1=C\c1cn(-c2ccccc2)nc1-c1ccccc1 | 5 | 1 | 4 | -12 | 1 | / | /
Cc1[nH]c2ccccc2c1C(=O)CN1C(=O)NC(C)(c2ccc(Cl)cc2Cl)C1=O (configuration not stated) | 7 | 32* | 2 | -14 | 20 | 28* | 18
CCOC(=O)c1[nH]cnc1C(=O)N1CCN(C(=O)OC(C)(C)C)CC1 | / | 0 | / | 4 | -1 | / | /
Cc1ccc(S(=O)(=O)N(C)c2ccc3ccccc3c2)cc1 | -1 | -3 | 0 | -7 | -1 | / | /
CSC1=NSC2=NC(=O)/C(=C\c3coc4ccccc4c3=O)C(=N)N12 | 29* | 26* | 15* | -11 | 18 | 329* | 488*
CC(=O)n1cc([C@H]2C=C(C(N)=O)O[C@@H](OCc3ccc(CO)cc3)C2)c2ccccc21 | / | 20* | / | -16 | 17 | 19 | 13
COc1ccc(C(=O)NOCc2ccccc2)cc1 | / | -1 | / | 6 | 2 | / | /
COc1ccc(CN(C)CC(=O)Nc2ccccc2C(=O)NC2CC2)cc1F | / | -1 | / | -3 | 1 | / | /
SMILES | TRPN1 ag | OXTR agonist | TRPML3 agonist | OXTR potentiator | V1aR counter | OXTR ag confirm | V1aR counter 3x
CCOC(=O)C(Cc1ccc(O)cc1)NC(=O)CCc1c[nH]c2ccccc12 (configuration not stated) | / | 23* | / | -21 | 17 | 19 | 3
Cc1nc(NC(=O)c2ccccc2O)sc1C | / | 1 | / | -6 | 1 | / | /
COc1cccc(C(=O)Nc2ccc(NC(=O)Cc3ccccc3)cc2)c1 | / | 24* | / | -5 | 2 | 0 | 0
Cc1cc(SCC(=O)OCC(=O)N(C)C2CCS(=O)(=O)C2)c(C)cc1Br (configuration not stated) | / | 21* | / | -18 | 13 | 4 | 6
Cc1ccc(C2(C)NC(=O)N(CC(=O)N3CCc4ccccc43)C2=O)cc1 (configuration not stated) | / | 20* | / | -11 | 16 | 14 | 13
CC1(c2ccc(OC(F)F)cc2)NC(=O)N(CC(=O)Nc2ccc(F)cc2)C1=O (configuration not stated) | / | 27* | / | -15 | 15 | 19 | 14
Cc1ccc(C(OC(=O)c2ccco2)C(=O)NC(C)(C)C)cc1 (configuration not stated) | / | -2 | / | -6 | 0 | / | /
COc1cc(OC)c(OC)cc1CCC(C)NCCC(c1ccccc1)c1ccccc1 (configuration not stated) | / | 22* | / | -24 | 18 | 7 | 10
COc1ccc2c(c1)CC/C(=C\c1ccc(OC)c(Cn3nc(C)cc3C)c1)C2=O | 2 | 36* | 1 | -21 | 10 | 8 | 8
CCCc1cc(=O)oc2cc(C)cc(OCC(=O)Nc3ccc(CN4CCOCC4)cc3)c12 | / | 3 | / | -12 | 2 | / | /
COc1cccc(OCC(O)CN2CCC(CN3C(=O)c4cccc5cccc(c45)C3=O)CC2)c1 (configuration not stated) | 1 | 3 | 1 | -4 | 1 | / | /
CC(C)c1c(C(=O)N/N=C/c2cccs2)nnn1-c1nonc1N | / | 20* | / | -8 | 14 | 8 | 10
C/C(Cl)=C/Cn1c(N2CCCC2)nc2c1c(=O)[nH]c(=O)n2C | / | 0 | / | -1 | 0 | / | /
O=C(Nc1cccc(S(=O)(=O)N2CCCCC2)c1)C1CCCN1S(=O)(=O)c1ccccc1F (configuration not stated) | / | 2 | / | -10 | 4 | / | /
Cc1ccc2nc(N(CCCN(C)C)C(=O)CCc3ccccc3)sc2c1 | 0 | 23* | 2 | -10 | 9 | 4 | 1
Cc1[nH]n(-c2ccccc2)c(=O)c1C(c1cccc([N+](=O)[O-])c1)c1c(C)[nH]n(-c2ccccc2)c1=O | 2 | 24* | 1 | -12 | 10 | 8 | 8
Cc1ccc(-n2c(SCC(N)=O)nnc2-c2ccco2)cc1 | / | -1 | / | -5 | 1 | / | /

Assay outcomes from PubChem.
